The results in this text go back to the RNAGym collection of RNA variant scans (doi:10.1101/gad.245936.114).

Variants at the floor of the assay were thinned out.

B1: tRNA (parent)
chain: CUCUCGGUAGCCAAGUUGGUUUAAGGCGCAAGACUUUAAUUUAUCACUACGAAAUCUUGAGAUCGGGCGUUCGACUCGCCCCCGGGAGAUUUUUUCCUCGAGCAA

In the data set the parent is B1. Put plainly: nonsense suppression (GFP-seq) (ratio to wild type); higher = more function; SUP4oc tRNA, yeast GFP reporter sort-seq. In outline: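 Raffinose/galactose medium with 80 mg/L adenine was used to grow yeast carrying genome-integrated tRNA variants (~3% random-mutation library), RFP, and a galactose-driven GFP ochre reporter. Cells went into GFP/RFP bins, which were Illumina-sequenced, and variants with ≥100 reads and ≥30 cells were scored. Nonsense suppression (GFPSEQ) is the per-bin median GFP/RFP weighted by estimated cell share and expressed relative to the unmutated parent tRNA.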
Turning to G18C A54C G84U, the nonsense suppression was not above 0.026.

For the variant U20G G61C, the nonsense suppression amounted to 0.615. Under U20G G61A stands 0.635; under U20G G61U, 0.874; under U20C C80U, 0.036.

Regarding U20C A87G, the nonsense suppression came to 0.213. The same measure for U20C A87U: 0.0273; for U20C U76C: 0.228. Under U20C G78U stands 0.0456; under G18U C82U G86C, not above 0.026; under U20G A33U, 0.0902. The same measure for U20G A33G: 0.18; for U20A A54U U76C: 0.24. With G19A A33U U71A, the nonsense suppression is not above 0.026. With G19U A24G G78C A89C, the nonsense suppression is not above 0.026.

In the case of U20C C72G, the nonsense suppression stood at 0.063. Under G19A A54G G67A stands not above 0.026; under U20C G61A, 0.212. The same measure for U20C G28A U57G C77A: 0.813; for G18C G88A: 0.135.

U20C C83G G86A: the nonsense suppression is not above 0.026.

With U20G A23U G88U, the nonsense suppression is not above 0.026.

As to U20C A89U, the nonsense suppression amounted to 0.0684. Under U20A A24C stands 0.192; under U20A A24U, 0.0696.

For U20A G28C, the nonsense suppression is 0.182. Under U20A G28A stands 0.813. The same measure for U20C C77U: 0.0349. The same measure for U20C C56G: not above 0.026. On to U20G C80U, for which the nonsense suppression worked out at 0.202. The same measure for G18C A33G C80G: not above 0.026; for U20A G85U: 0.0676; for U20A: 1.18. Turning to U20G, the nonsense suppression was found to be 0.989.

Consider U20C, for which the nonsense suppression was found to be 0.848. On to U20G C79G A87G, for which the nonsense suppression was not above 0.026. Under U20G G85U stands 0.81; under U20G G85C, 0.0271; under U20A U76C, 0.719.

With G18U G59A, the nonsense suppression was not above 0.026. Under U20C U22C A54U stands 0.412; under G19U G26C U57C, not above 0.026. The same measure for G18C G19A A24U: not above 0.026; for G19C U71C: not above 0.026.

For the variant U20A C56A G66A, the nonsense suppression is not above 0.026. Under U20C U57C U58G G61C stands not above 0.026.

Consider U20C A30G, for which the nonsense suppression stood at 0.129. Under U20C A30U stands 0.0386; under G18U G25A G78U, not above 0.026; under U20A A74U, 0.0745. On to G18A A54U, for which the nonsense suppression was not above 0.026. The same measure for U20A A24U U63A: not above 0.026; for U20C C79U G84U: not above 0.026. Under U20G G59C C64A G85U stands not above 0.026; under G18U G25U G67C, not above 0.026.

In the case of G19U G28A C56G, the nonsense suppression is not above 0.026.

Turning to G19C G67C, the nonsense suppression was not above 0.026. The same measure for G18C G19A G66A: not above 0.026. The same measure for G19U C29A G59A: not above 0.026; for G18U U76C G86U: not above 0.026; for G19U G67U: not above 0.026. Turning to G18A G73A, the nonsense suppression is not above 0.026. Under U20G G26C stands not above 0.026; under G18U U20G G65C G66C, not above 0.026. In the case of U20A U35G A60C G69A C82A, the nonsense suppression is not above 0.026. The same measure for U20C C29U: 0.0276; for G19A U21G C64U: not above 0.026; for G18A U21G C34U: not above 0.026. The same measure for U20G U55C: 0.849; for U20C U35C: 0.0559; for G19A G26U C27G: not above 0.026. The same measure for U20G U21C: 0.761. Regarding U20G U21A, the nonsense suppression was found to be 1.18. The same measure for U20G U21G: 0.75. G18U A30U G78U: the nonsense suppression was not above 0.026.

As for G18U U20C U76G, the nonsense suppression amounted to 0.264. The same measure for U20G C82U: 0.838; for G18A U20G: 0.905; for G19C A23C C56G G85U: not above 0.026. Under U20C G28A stands 0.192. Take G19U A23U C34A U63G: the nonsense suppression was not above 0.026. The same measure for U20C A54G: 0.052; for U20C A54U: 0.62.

For G19U U55G, the nonsense suppression was not above 0.026. For G19A U63G, the nonsense suppression was 0.143. Regarding U20G G67A, the nonsense suppression amounted to 0.0529. The same measure for G19C C27G A30U U55C: not above 0.026. The same measure for G18C A24C A33U: not above 0.026; for U20A A23G U63C: not above 0.026.

Take G18U G19A: the nonsense suppression is not above 0.026. U20G G28A C82U: the nonsense suppression is 0.239. Under U20G A54U stands 1.04; under G19U A24G A87G, not above 0.026; under G18C C27G G67A G69C, 1.05.

On to G19A U63C C82A, for which the nonsense suppression was not above 0.026. Under U20A U71A stands not above 0.026. Consider U20A G73C, for which the nonsense suppression was determined as 0.0366. The same measure for G19A C64G C68U C82A: not above 0.026; for U20A A31G: 0.461; for G18U C83A: not above 0.026. Under G18C G61A stands not above 0.026; under U20C G86C, not above 0.026; under U20C G86A, not above 0.026. Under G18C A54G stands not above 0.026. As for U20C A31C C79A G85C, the nonsense suppression is not above 0.026.

With G19C U63C C83A, the nonsense suppression was 0.789.

Regarding G19C U21C, the nonsense suppression was not above 0.026.

With U20G G25A G78A, the nonsense suppression was not above 0.026. Under U20C U21C stands 1.15; under U20C U21A, 0.188. Consider G18A A87G, for which the nonsense suppression is 0.036.

On to G18U U55C, for which the nonsense suppression was 0.0402. The same measure for G19C C56U U57C: not above 0.026. Under G19A A31G stands 0.0307; under U20C C64U, 0.0503.

In the case of U20A U22C, the nonsense suppression worked out at 1.11. In the case of U20G U22G, the nonsense suppression was determined as 1.06. Under G18A U55A U58A stands not above 0.026; under G19U G28A, 0.0287. The same measure for G18C C29U G85A G88A: not above 0.026. Regarding U20C G59A, the nonsense suppression stood at 0.0894. Under U20G C56U stands 0.148. The same measure for U20A G61U: 0.217; for U20A G61C: 0.0711; for G19C C34U U71C C82G: not above 0.026. Under U20A A87G stands 0.226; under U20C U22C, 0.814; under U20G C29U, 1.12. As for U20G A60U, the nonsense suppression is 1.12.

Take U20G A60G: the nonsense suppression is 0.477. Under G19C A30U stands not above 0.026; under U20A C75G G85U, 0.154. The same measure for G18C A89G: not above 0.026.

G18A G25U C27U G67C: the nonsense suppression is not above 0.026. The same measure for U20C U55C: 0.0996; for G18U A33U C82U A89C: not above 0.026; for U20C U63G: 0.0493. The same measure for U20C C27G: not above 0.026; for U20A U63G: 0.106; for U20A U63A: 0.187. For the variant U20A U63C, the nonsense suppression amounted to 0.191. Under U20G G73A stands 0.677. As to G19U G25A A31G U35G C64G, the nonsense suppression is not above 0.026. Under U20A U55C C82G stands not above 0.026; under U20G A30U, 0.444; under U20C C75U, 0.843. As for U20G C81G, the nonsense suppression is not above 0.026. Under U20A U57A stands not above 0.026; under U20A G78A, 0.0977; under U20A A60U C79U, 0.212.

In the case of U20C G85A, the nonsense suppression worked out at 0.861. The same measure for G18A A30U: 0.0262; for G19C U22C C68U: not above 0.026; for U20A C75G: 0.473. The same measure for U20C A24C: 0.249; for G19U A60U G73U: not above 0.026; for U20C A31G: 0.0336. The same measure for U20C A31U: 0.0722; for G19A C34A G59A G73U C82U: not above 0.026; for G18A G25U G67C: not above 0.026.

As to G19A A23C G85U, the nonsense suppression was not above 0.026. The same measure for U20G G32C A62U: not above 0.026.

Consider U20A C34U G66U, for which the nonsense suppression was not above 0.026. In the case of G19U A54U C72G, the nonsense suppression is not above 0.026. The same measure for U20C G88U: not above 0.026. Under U20C A60G stands 0.0437.

On to G19C U21C G66C G84A G86A, for which the nonsense suppression was not above 0.026.
